Only a sample is shown.
Apaf1 activ – activators of human Apaf-1 apoptosome; AID 489031; activity change, negative = activation, % at 20 µM; O14727; hit rate 0.31% among 330,000; Apaf-1 apoptosome caspase-3 activation, DEVD-Rh110 fluorescence; stronger effect = lower value;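 active = activity change at or below -40% at 20 µM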
Target sequence (O14727 whole entry, looked up): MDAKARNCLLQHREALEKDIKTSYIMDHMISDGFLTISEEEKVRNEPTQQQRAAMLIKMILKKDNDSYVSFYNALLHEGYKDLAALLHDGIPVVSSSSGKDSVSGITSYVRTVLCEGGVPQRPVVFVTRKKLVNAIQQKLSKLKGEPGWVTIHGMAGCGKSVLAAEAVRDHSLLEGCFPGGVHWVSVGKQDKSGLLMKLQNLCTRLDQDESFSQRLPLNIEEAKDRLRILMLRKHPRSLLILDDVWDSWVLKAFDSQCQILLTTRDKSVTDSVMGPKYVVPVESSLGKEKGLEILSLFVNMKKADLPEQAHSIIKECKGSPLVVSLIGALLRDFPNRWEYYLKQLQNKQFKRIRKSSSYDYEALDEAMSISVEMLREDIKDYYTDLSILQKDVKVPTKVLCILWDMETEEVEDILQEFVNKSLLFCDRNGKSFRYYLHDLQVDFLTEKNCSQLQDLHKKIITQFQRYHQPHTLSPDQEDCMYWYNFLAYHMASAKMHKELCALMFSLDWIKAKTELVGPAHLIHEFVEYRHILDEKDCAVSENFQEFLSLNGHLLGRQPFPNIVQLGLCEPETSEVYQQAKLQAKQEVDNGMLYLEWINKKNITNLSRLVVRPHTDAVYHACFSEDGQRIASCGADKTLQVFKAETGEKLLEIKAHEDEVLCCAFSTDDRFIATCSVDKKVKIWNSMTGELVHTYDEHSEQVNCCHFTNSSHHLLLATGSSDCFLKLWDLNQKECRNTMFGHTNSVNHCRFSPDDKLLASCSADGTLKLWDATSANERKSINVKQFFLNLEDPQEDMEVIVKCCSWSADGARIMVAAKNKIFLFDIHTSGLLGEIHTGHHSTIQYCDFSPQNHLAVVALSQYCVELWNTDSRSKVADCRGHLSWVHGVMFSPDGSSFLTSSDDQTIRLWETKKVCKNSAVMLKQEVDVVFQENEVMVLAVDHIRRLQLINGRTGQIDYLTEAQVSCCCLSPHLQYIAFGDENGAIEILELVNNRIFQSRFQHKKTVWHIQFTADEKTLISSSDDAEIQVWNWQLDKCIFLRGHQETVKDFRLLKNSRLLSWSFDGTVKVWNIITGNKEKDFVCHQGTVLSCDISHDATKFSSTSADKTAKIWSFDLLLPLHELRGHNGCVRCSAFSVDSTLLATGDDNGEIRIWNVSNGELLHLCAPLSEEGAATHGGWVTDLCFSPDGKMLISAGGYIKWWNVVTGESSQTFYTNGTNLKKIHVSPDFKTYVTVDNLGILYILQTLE
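Material: biochemical Apaf-1 apoptosome reconstitution; Medium: 20 mM HEPES buffer, pH 7.5, containing CHAPS and BSA; Reagent: dATP, cytochrome c, and (Z-DEVD)2-Rh110 caspase-3 substrate; Times: 30 min preincubation, 50 min reaction, room temperature; Signal: Rh110 fluorescence, excitation 480 nm, emission 540 nm; Measure: Caspase-3 activity via Apaf-1.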
Rh110 interf act – interferes with Rh110 fluorescence, flagging false Apaf-1 activators | fluorescence interference (activity change), % at 20 µM, hits read low | Rh110 fluorescence interference, quenched caspase reaction, Ex480/Em540 | shares compounds with Apaf1 activ | 980 tested, under 10 active;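 active = mean activity change at or below -40% when tested at 20 µM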
Apaf-1 act conf2 – Apaf-1 (human) activation, single-dose confirmed; shares compounds with Apaf1 activ; AID 504617; activity change, negative = activation, % at 20 µM; hit rate 5% among 980; reconstituted apoptosome caspase-3 activity, DEVD-Rh110 fluorescence; stronger effect = lower value;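 active = mean activity change at or below -40%, meaning activation of 40% or more, at 20 µM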
Fluor interf act – Apaf-1 activator counter-screen fluorescence artifact; shares compounds with Apaf1 activ; fluorescence interference counterscreen, Apaf-1 activator assay; EC50, µM; 55 tested, under 10 active; AID 588592; call rule not given here
A number is an active result; – = inactive; · = no result given; + = active, no number.

SMILES	Apaf1 activ	Rh110 interf act	Apaf-1 act conf2	others
COc1ccc(C2c3sc(=O)[nH]c3SC3C(=O)N(c4ccccc4)C(=O)C32)cc1 (stereo unspecified)	-177.8	–	–
O=C(CCC1CCCCC1)NCCN1C2=NC[C@@H](Cc3ccccc3)N2C[C@H]1Cc1ccc(O)cc1	–	·	·
Cc1cc(Cl)ccc1NC(=O)c1ccc2c(c1)CCN2S(C)(=O)=O	-170	–	–
O=c1cc(-c2cccc([N+](=O)[O-])c2)[nH][nH]1	–	·	·
Cc1[nH]n(-c2ccccc2)c(=O)c1/C=N/NC(=O)c1ccc(O)cc1O	–	·	·
Nc1ncc(Br)cc1N=Cc1ccccc1	–	·	·
Cc1c2ccccc2nc2c(F)c(NCCO)c(F)c(F)c12	–	·	·
O=C1C(NS(=O)(=O)c2cccs2)=C(N2CCN(c3cccc(C(F)(F)F)c3)CC2)C(=O)c2ccccc21	–	·	·
O=C(NCc1ccc2c(c1)OCO2)c1ccc2snnc2c1	-181	–	–
O=C(NCc1nnc(SCC(=O)N2CCCCCC2)o1)c1ccccc1F	-251	–	–
Cc1ccc(C)c(NC(=O)CN(C)C(=O)c2cccc(S(=O)(=O)N3CCN(Cc4ccccc4)CC3)c2)c1	–	·	·
CCc1ccc(N=C2NC(=O)/C(=C/c3cc(Br)c(OCC(=O)O)c(OC)c3)S2)cc1	-99	–	-67	Fluor interf act=–
CCOC(=O)C1CCN(S(=O)(=O)c2ccc3c4c2CC(=O)N4CC(C)S3)CC1 (stereo unspecified)	–	·	·
Cc1ccc(C(=O)NNc2cc(N3CCCC3)nc(N3CCCC3)n2)cc1	–	·	·
O=C(c1ccc(S(=O)(=O)N2CCCC2)cc1)N(c1ccccc1)C1C=CS(=O)(=O)C1 (stereo unspecified)	-56	–	–
CCOc1cc(/C=C2\C(=O)N(CCC#N)N=C2C)ccc1OCC(N)=O	–	·	·
CCCCCCC(=O)Nc1nc(C)c(-c2csc(Nc3cc(OC)ccc3OC)n2)s1	–	·	·
CCOc1ccc(OCc2ccc(C(=O)Nc3cccnc3)cc2)cc1	-51	–	–
Nc1ccc(C(=O)N/N=C/c2cccc(Oc3ccccc3)c2)cc1	-64.4	–	–
CC1=NN(c2ccccc2)C(=O)/C1=C\N(O)c1ccccc1	–	·	·
CCOC(=O)C1Nc2ccccc2C2C(O)C(O)CC12 (stereo unspecified)	–	·	·
O=C1C=C(Nc2cccc3cccnc23)c2ccccc2C1=O	–	·	·
NC(=O)OCC(COC(N)=O)c1ccccc1	–	·	·
Cn1c(=O)c2c(nc(CN3CCc4ccccc4C3)n2Cc2cccc(Cl)c2)n(C)c1=O	–	·	·
C#CCOCCOCCOCCNc1nc(N2CCN(C(=O)[C@H](Cc3cc4ccccc4[nH]3)n3cc([C@@H](N)C(C)CC)nn3)CC2)nc(N2CCN(C(=O)[C@H](Cc3cc4ccccc4[nH]3)n3cc([C@@H](N)Cc4ccc(O)cc4)nn3)CC2)n1 (stereo partly specified)	–	·	·
SMILES	Apaf1 activ	Rh110 interf act	Apaf-1 act conf2	others
CC(C)CNC(=O)c1c(F)c(F)c(F)c(F)c1F	-54	–	–
CC(C)(O)C#Cc1ccc(CN2CCC(n3nccc3NC(=O)C3CC3)CC2)cc1	-79	–	–
COc1ccc(/C=N/NC(=O)c2cc(=O)[nH]c3ccccc23)cc1OC	-544	–	–
Cc1ccc(NC(=O)c2ccc(OC(=O)COc3ccc(Cl)cc3C)cc2)cc1	-485.8	–	–
COC(=O)CCC(=O)OC1(C)C(=O)C=C2C=C(C3CC3)N(C3CC3)C=C2C1=O (stereo unspecified)	–	·	·
Cc1cccc(N(Cc2ccccc2)C(=O)C2CCN(C(=O)c3ccccc3C)CC2)c1	–	·	·
Cc1c(C(=O)Nc2ccncc2)sc2nc(-c3ccc(F)cc3)cn12	-43.8	–	–
COc1cc(C#Cc2c(-c3cncn3C)n(C)c3ccc(-c4cnc(OC)nc4)cc23)cc(OC)c1	–	·	·
c1ccc(C(c2nnnn2C2CCCCC2)N2CCc3ccccc3C2)nc1 (stereo unspecified)	–	·	·
O=c1[nH]c2ccc(S(=O)(=O)Nc3ccc(-c4nnc5n4CCCCC5)cc3)cc2o1	-153.8	–	–
CC[C@@H](C)[C@@H]1CN([C@@H](C)CN2CCC[C@H]2CN2C(N)=NC[C@@H]2Cc2ccccc2)C(=N)N1CCc1ccc(Cl)c(Cl)c1	–	·	·
O=C(Cc1cc(=O)[nH][nH]1)N/N=C/c1cccc(Cl)c1Cl	–	·	·
CCc1ccc(OCC(O)CN2CCC(CN3C(=O)c4cccc5cccc(c45)C3=O)CC2)cc1 (stereo unspecified)	–	·	·
CCOc1cc(N(CC)CC)ccc1/C=C(/C#N)c1nc2ccccc2[nH]1	-46.0	–	–
CC1=NN(c2ccc(Br)cc2)C(=O)/C1=C/c1cccs1	–	·	·
Cc1ccccc1Oc1ncnc2oc(-c3ccccc3)cc12	-75.5	–	–
Cc1ccc(-n2nc(C)c3c2OC(N)=C(C#N)C3c2ccoc2)cc1 (stereo unspecified)	–	·	·
Cc1nn(-c2ccccc2)c2c1C(c1ccccc1)C(C#N)=C(N)O2 (stereo unspecified)	–	·	·
COC(=O)C1(C)CCc2cc(OC)ccc2C1=O (stereo unspecified)	-81	–	–
CC(=O)c1ccc(-n2ccc(=O)cc2)cc1	-494	–	–
Cc1c(CCOC(=O)c2ccc(Cl)cc2Cl)sc[n+]1CC(=O)c1ccc(Br)cc1	–	·	·
O=C(c1ccc(Cl)c(S(=O)(=O)N2CCCCCC2)c1)N1CCCC(C(F)(F)F)C1 (stereo unspecified)	–	·	·
CC(C)NS(=O)(=O)c1ccc(OCC(=O)N(C)Cc2ccccc2)cc1	-555.1	–	–
O=C(Cc1ccccc1)NC1(O)C(=O)c2ccccc2C1=O	–	·	·
CCc1ccc(S(=O)(=O)/N=C2\C=C(Nc3ccc(O)cc3)C(=O)c3ccccc32)cc1	–	·	·
SMILES	Apaf1 activ	Rh110 interf act	Apaf-1 act conf2	others
O=C(/C=C/c1cc[n+](CC(=O)c2ccc3cccc4c3c2CC4)cc1)c1ccc2cccc3c2c1CC3	–	·	·
Cc1ccc(-c2nn3c(C)nnc3c3ccccc23)cc1S(=O)(=O)NC(C)c1ccccc1 (stereo unspecified)	–	·	·
Cc1ccc(O)c(CNc2cccc3cccnc23)c1	–	·	·
Cc1oc2c(c1C(=O)NCc1cccnc1)C(=O)c1ccccc1C2=O	–	·	·
COc1ccc(C(=O)N(Cc2ccccc2)c2cccc(C)c2)cc1S(=O)(=O)N1CCOCC1	–	·	·
CCOc1ccccc1OCCC(=O)NNC(=O)Cn1nc(C)cc1C	-81	–	–
Cc1cccc(NC(=O)NC2CCCc3ccccc32)c1 (stereo unspecified)	-378.7	–	–
CCC(CO)Oc1cc(NCc2cccc(Cl)c2)c2ncn(C(C)C)c2c1 (stereo unspecified)	–	·	·
CCc1ccc(Nc2n[n+](-c3ccccc3)c(-c3c(Cl)cccc3Cl)s2)cc1	–	·	·
COc1ccc(-n2c3nc4ccccc4nc3c3c(=N)oc(C)nc32)cc1	–	·	·
CC1CCCCN1S(=O)(=O)c1ccc(C(=O)N(CCCN(C)C)c2nc3ccc(Br)cc3s2)cc1 (stereo unspecified)	–	·	·
Cc1ccc2c(c1)c(=O)c1c3n2CCN(C(=O)CCl)C3CC1 (stereo unspecified)	–	·	·
Cc1ccc(C(=O)Nc2ccccn2)cc1S(=O)(=O)N1CCOCC1	–	·	·
COc1ccc(C(=O)C(Sc2nnc(C)c(=O)[nH]2)c2ccc(OC)cc2)cc1 (stereo unspecified)	-114.1	–	–

Source: PubChem (Sanford-Burnham Center for Chemical Genomics)
